Compound activity as filed in PubChem BioAssay.
Ecoli rRNA inh = reduced GFP signal of wild-type E. coli, primary screen, bacterial rRNA inhibitor project, GFP/RFP fluorescence, OD600, single point | E. coli WT GFP vs humanized-ribosome RFP mutants, 24 h; stronger effect = lower value; DMSO median 0, no signal -100 | GFP signal change (wild-type ribosome), % (concentration not given with the values) | 350,000 compounds, 1.6% hits | AID 720706, 2013;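 active = significant combined selectivity score with lowered wild-type GFP, culture density cut under 30%, mutant RFP and density less affected; inactive = any of these conditions unmet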
SR-BI uptake up = activators of SR-BI mediated DiI-HDL uptake, primary screen, ldlA[mSR-BI] CHO cells, DiI fluorescence | 3 h; 100 = double the neutral-control signal | activation, % at 12.5 µM | 320,000 compounds, 0.096% hits;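 active = mean replicate activation of at least 60% and every replicate at or above 60%; inconclusive = mean or all-replicate condition met, but not both; inactive = mean below 60% and not all replicates reaching 60%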;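 note: 0% = median plate neutral-control signal and 100% = twice that signal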
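Assay system: CHO ldlA[mSR-BI] cells, LDL receptor-null, SR-BI overexpressing; medium: Ham's F12 with 0.5% BSA, HEPES 25 mM, pH 7.4; also added: DiI-HDL 10 µg/mL; timing: 3 h uptake period with compound, 37 °C; signal: DiI fluorescence, bottom read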
dFosB act = activators of delta FosB homodimer, primary screen, biochemical, fluorescence polarization, TAMRA-CDK5 oligo, single point; activation, % at 25 µM; purified delta FosB; percent of positive-control signal above neutral wells; 340,000 compounds, 0.99% hits; Protein FosB (Mus musculus), P13346; AID 493131, 2011;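 active = mean activation above about 17%, with every replicate also reaching it, limit read from the data, passing the limit was not always enough; inconclusive = only one of the two conditions met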
Target sequence (P13346 whole entry, looked up): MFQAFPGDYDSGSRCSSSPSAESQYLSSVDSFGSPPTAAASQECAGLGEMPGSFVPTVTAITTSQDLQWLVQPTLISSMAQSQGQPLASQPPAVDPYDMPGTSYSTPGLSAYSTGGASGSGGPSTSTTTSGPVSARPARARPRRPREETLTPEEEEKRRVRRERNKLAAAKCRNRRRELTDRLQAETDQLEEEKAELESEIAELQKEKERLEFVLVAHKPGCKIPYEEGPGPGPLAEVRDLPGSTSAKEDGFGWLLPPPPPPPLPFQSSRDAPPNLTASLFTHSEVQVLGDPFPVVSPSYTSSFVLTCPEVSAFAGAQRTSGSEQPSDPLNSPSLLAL
Xi reactivation = activators of inactive X chromosome reactivation, primary screen, imaging, XiGFP fibroblasts, GFP high-content imaging, set 2; activation, % at 7.58 µM; XiGFP mouse fibroblasts, % GFP-positive cells imaging, 3 d; cells co-treated with 5-aza-dC sensitizer; scaled so ellipticine positive control = 100%; 360,000 compounds, 0.055% hits; AID 743238, 2013;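 active = mean normalized replicate activation at least 10% and every replicate at or above 10%; inconclusive = only one of the two criteria met; inactive = mean below 10% and not all replicates reach 10%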;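 note: 0% = median of on-plate neutral control wells and 100% = ellipticine 6 µM median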
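assay system = SV40-immortalized XiGFP fibroblast cells, line 68-5-11 | buffer or medium = DMEM plus 5-aza-dC sensitizer | doses = single-point pinned compound dosing | times = 3-day compound exposure, then 15 min fixation at room temperature | benchmarks = positive control ellipticine, 6 µM final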
PvdQ acylase = P. aeruginosa PvdQ acylase inhibitors, primary screen, biochemical, fluorescence, plate reader and imaging, single point | PvdQ acylase [Pseudomonas aeruginosa LESB58] | purified PvdQ acylase | inhibition, % at 10 µM | 340,000 compounds, 0.063% hits; in the data active = inhibition above about 30%, passing the limit was not always enough; inconclusive = no clear call, values can overlap the other calls;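 note: 0% = vehicle neutral wells and 100% = reference inhibitor wells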
SR-BI DiI inh = inhibitors of SR-BI mediated HDL lipid uptake, primary screen, ldlA[mSR-BI] cells, fluorescence, single point | Scavenger receptor class B member 1 (Mus musculus), Q61009 | ldlA[mSR-BI] CHO cells, DiI-HDL uptake fluorescence, 3 h | inhibition, % at 12.5 µM | 320,000 compounds, 0.96% hits | AID 488896, 2010;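 active = mean replicate inhibition of at least 70% and a set share of replicates each scoring 70 or more; inconclusive = meets just one of the two criteria; inactive = fails both criteria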;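 note: 0% = median of neutral control wells and 100% = median of positive control wells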
Numbers without * were called inactive; ? = inconclusive; . = not tested or not shown. Shown are actives, neighbours in structure and some others; about 2.6% of the full set was active somewhere.

SMILES	Ecoli rRNA inh	SR-BI uptake up	dFosB act	Xi reactivation	PvdQ acylase	SR-BI DiI inh
C[C@H]1CN([C@@H](C)CO)C(=O)c2cccc(N(C)C)c2O[C@@H]1CN(C)Cc1ccc(C(=O)Nc2ccccc2N)cc1	1	.	.	-1	.	.
CCOC(=O)c1c(NC(=O)C(=O)N/N=C/c2ccccc2O)sc2c1CCCCC2	13	-127	-4	0	-2	127*
CN(CC(O)COc1ccc(S(=O)(=O)N2CCOCC2)cc1)C1CCCCC1 (configuration not stated)	.	.	6	.	3	-6
Cc1ccc(C)c(Cn2c(O)c(N=NC(=S)Nc3ccccc3F)c3ccccc32)c1	19	-84	-13	0	-5	84*
Cc1noc(C)c1CSCC(=O)Nc1nc2ccccc2s1	-23*	.	-5	0	-15	23
Nc1cccn2c(-c3ccc(Cl)cc3)cnc12	-6	-40	-10	0	-12	40
O=C(N/N=C/c1cc2c(cc1Br)OCO2)c1ccccn1	4	.	.	0	.	.
COC(=O)C1=CN(Cc2ccc(F)cc2)C=C(C(=O)OC)C1c1cc(OC)c(OC)c(OC)c1	-24*	13	-12	0	-13	-13
COC(=O)c1cn(C)c2ccc(S(=O)(=O)N(C)C3CCCCC3)cc2c1=O	-2	.	.	0	.	.
Cc1ccc2nc(/C(C#N)=C\c3ccc([N+](=O)[O-])o3)[nH]c2c1	.	-8	-2	.	11	8
CCOC(=O)c1cnc2c(Cl)cccc2c1NCCN1CCOCC1	8	-13	-1	0	9	13
COc1ccccc1/C=C/C(=O)NC(=S)N(C)C1CCCCC1	-24*	-51	-2	.	-2	51
Cc1ccc(S(=O)(=O)N(CC(=O)N2CCC(C)CC2)c2ccccc2)cc1	-9	15	-1	0	37*	-15
C[C@@H]1CN([C@H](C)CO)C(=O)c2cc(NC(=O)Cc3ccccc3)ccc2O[C@@H]1CN(C)C	-4	.	.	0	.	.
COc1ccc(-c2csc(Nc3ncccc3C)n2)cc1OC	.	-72	-3	.	-13	72*
COc1ccccc1CCNC(=O)CSc1ccc(-c2cccs2)nn1	-12	14	-7	0	10	-14
Oc1c(Cl)cc(Cl)cc1/C=N/NC(=S)NC1CC2C=CC1C2 (configuration not stated)	-31*	-98	-11	1	1	98*
CCOc1ccccc1Nc1nnc(SCC(=O)N(C)C2CCS(=O)(=O)C2)s1 (configuration not stated)	.	-75	-14	0	-2	75*
Cc1cccc(NC(=O)c2sc3nc(C)nc(N4CCOCC4)c3c2C)c1	.	.	.	0	.	.
O=c1cc(C(F)(F)F)[nH]c2ccc(C(F)(F)F)cc12	-50*	-4	-13	0	-7	4
C[C@H](CO)N1C[C@H](C)[C@H](CN(C)Cc2ccc(C(F)(F)F)cc2)Oc2c(NC(=O)Nc3ccc(F)cc3)cccc2C1=O	-1	.	.	-1	.	.
CCOC(=O)/C(=C\c1ccc(OC(F)F)cc1)C1=Nn2c(nnc2-c2ccc(Cl)cc2)SC1	.	-89	-9	.	7	89*
COc1ccc(NC(=O)Nc2cccc3c2O[C@@H](CN(C)S(=O)(=O)c2ccc(OC)cc2)[C@@H](C)CN([C@H](C)CO)C3=O)cc1	-3	.	.	0	.	.
CC(C)C#Cc1ccc2c(c1)O[C@H](CN(C)CC1CC1)[C@H](C)CN([C@@H](C)CO)S2(=O)=O	2	.	.	0	.	.
COc1ccc(OC)c(CN2CCN(C(=O)c3cccc(S(=O)(=O)Nc4ccc(C)cc4)c3)CC2)c1	-5	-40	-7	0	10	40
COc1ccc(CC(=O)O/N=C(\N)c2ccc(C)cc2)cc1	-22*	19	0	0	0	-19
